In ChEMBL document CHEMBL4014329, “Selective Inhibition of Escherichia coli RNA and DNA Topoisomerase I by Hoechst 33258 Derived Mono- and Bisbenzimidazoles” (J Med Chem, 2017):
In brackets after ≈: the same amount, converted by molar mass. Activity calls are given as the source filed them. The calls are words filed in the database; no cut-off is given here.

Key:
Enterococcus faecium = assay: Antibacterial activity against Enterococcus faecium BM4105RF after 24 hrs by microbroth dilution method; format: functional
Outline: (§1)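 Mueller-Hinton broth cultures grown at 37 °C with shaking to log phase, pelleted, resuspended in 0.85% saline to OD625 0.1. Broth microdilution per CLSI guidelines, final inoculum 5 × 10^5 CFU/mL, in triplicate, 24 h at 37 °C. Growth read as OD625. MIC is the lowest concentration giving complete growth inhibition versus untreated controls.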

Enterococcus faecalis = assay: Antibacterial activity against Enterococcus faecalis ATCC 29212 after 24 hrs by microbroth dilution method; format: functional; settings: ATCC 29212, 24 h
Outline: (§2)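 Microbroth dilution per CLSI guidelines. Organisms grown in Mueller−Hinton broth at 37 °C with shaking to log phase, pelleted, resuspended in 0.85% saline to OD625 0.1. Final inoculum 5 × 10^5 CFU/mL; triplicate; 24 h at 37 °C. OD625 read; MIC = lowest concentration completely inhibiting growth versus untreated controls.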

[1] = system: Staphylococcus epidermidis; assay: Antibacterial activity against Staphylococcus epidermidis ATCC 12384 after 24 hrs by microbroth dilution method; format: functional; settings: ATCC 12384, 24 h; outline: as §2
Staphylococcus aureus [2] = assay: Antibacterial activity against Staphylococcus aureus ATCC 33591 after 24 hrs by microbroth dilution method; format: functional; settings: ATCC 33591, 24 h; outline: as §2
Staphylococcus aureus [3] = assay: Antibacterial activity against methicillin-resistant Staphylococcus aureus A960649 after 24 hrs by microbroth dilution method; format: functional; settings: A960649, 24 h; outline: as §1
Staphylococcus aureus [4] = assay: Antibacterial activity against Staphylococcus aureus ATCC 29213 after 24 hrs by microbroth dilution method; format: functional; settings: ATCC 29213, 24 h; outline: as §2
[5] = Binding affinity to dA60.dT60 B-DNA duplex (unknown origin) assessed as change in melting temperature at 10 uM by UV-vis spectrophotometric analysis
Outline: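 UV melting of dA60·dT60 at 1 μM/duplex with compound at 10 μM. Buffer 10 mM sodium cacodylate, 0.1 mM EDTA, 100 mM NaCl, pH 7.0; duplex pre-annealed from 95 °C. Compound stocks in DMSO diluted into buffer. Heating at 0.2 °C/min, monitored at 260 nm, points every 1.0 °C; Tm taken from derivatives.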

Staphylococcus aureus [6] = assay: Antibacterial activity against methicillin-resistant Staphylococcus aureus 33591 after 24 hrs by microbroth dilution method; format: functional; settings: Staphylococcus aureus, 33591, 24 h; outline: as §1
Shigella flexneri = assay: Antibacterial activity against Shigella flexneri 2457NR517 after 24 hrs by microbroth dilution method; format: functional; settings: 2457NR517, 24 h; outline: as §1
Escherichia coli [7] = assay: Antibacterial activity against Escherichia coli ATCC 25922 after 24 hrs by microbroth dilution method; format: functional; settings: ATCC 25922, 24 h; outline: as §2
Escherichia coli [8] = assay: Antibacterial activity against Escherichia coli K-12 after 24 hrs by microbroth dilution method; format: functional; settings: K-12, 24 h; outline: as §2
Acinetobacter baumannii = assay: Antibacterial activity against Acinetobacter baumannii ATCC 19606 after 24 hrs by microbroth dilution method; format: functional; settings: ATCC 19606 = CIP 70.34 = JCM 6841, 24 h; outline: as §2
Pseudomonas aeruginosa = assay: Antibacterial activity against Pseudomonas aeruginosa ATCC 27853 after 24 hrs by microbroth dilution method; format: functional; settings: ATCC 27853, 24 h; outline: as §2
Klebsiella pneumoniae = assay: Antibacterial activity against Klebsiella pneumoniae NR15410 after 24 hrs by microbroth dilution method; format: functional; settings: NR15410, 24 h; outline: as §2
Enterobacter cloacae = assay: Antibacterial activity against Enterobacter cloacae ATCC 13047 after 24 hrs by microbroth dilution method; format: functional; settings: ATCC 13047, 24 h; outline: as §2
Citrobacter freundii = assay: Antibacterial activity against Citrobacter freundii 4747CFAA after 24 hrs by microbroth dilution method; format: functional; outline: as §2
[9] = Binding affinity to dA60.dT60 B-DNA duplex (unknown origin) assessed as induction of biphasic transition at <5 uM by UV-vis spectrophotometric analysis
[10] = Inhibition of Escherichia coli DNA topoisomerase 1 using plasmid pBAD-GFPuv as substrate after 15 mins by agarose gel electrophoresis
Outline: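 E. coli topoisomerase I at 6 nM relaxing 150 ng supercoiled pBAD-GFPuv. 15 min at 37 °C, phenol-stopped, 1% agarose gel, ethidium stain. IC50 is the concentration leaving 50% DNA supercoiled; three independent determinations.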

Escherichia coli [11] = assay: Inhibition of Escherichia coli RNA topoisomerase 1 using circular RNA as substrate up to 50 uM after 1.5 hrs by SDS-PAGE analysis
Outline: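 10 nM E. coli topoisomerase I premixed with reaction buffer and inhibitor diluted in DMSO, then circular RNA substrate added; 1.5 h incubation. Stopped with proteinase K/SDS/EDTA buffer. Trefoil RNA knot product separated from circular substrate on 15% TBE−urea gels and detected by phosphorimaging. DMSO-only control included.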

DU-145 = assay: Cytotoxicity against human DU145 cells after 48 hrs by SRB assay; format: cell-based; settings: Homo sapiens, DU-145, 48 h
Outline: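 Cells cultured per ATCC protocols, seeded and grown 24 h (37 °C, 5% CO2), then treated in triplicate at final 20, 10, 5, 2.5, 1.25, 0.625 and 0.0625 μM for 48 h. Fixed with cold TCA (16% final, 4 °C, 1 h), stained with SRB in 1% acetic acid, dye solubilized in 10 mM Tris base, A560 read. IC50 derived; study in duplicate.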

Structure (SMILES) | MIC (Enterococcus faecium) [µg/mL] | MIC (Enterococcus faecalis) [µg/mL] | MIC [1] [µg/mL] | MIC (Staphylococcus aureus [2]) [µg/mL] | MIC (Staphylococcus aureus [3]) [µg/mL] | MIC (Staphylococcus aureus [4]) [µg/mL] | ΔTm [5] [°C] | MIC (Staphylococcus aureus [6]) [µg/mL] | MIC (Shigella flexneri) [µg/mL] | MIC (Escherichia coli [7]) [µg/mL] | MIC (Escherichia coli [8]) [µg/mL] | MIC (Acinetobacter baumannii) [µg/mL] | MIC (Pseudomonas aeruginosa) [µg/mL] | MIC (Klebsiella pneumoniae) [µg/mL] | MIC (Enterobacter cloacae) [µg/mL] | MIC (Citrobacter freundii) [µg/mL] | Activity [9] | IC50 [10] [µM] | inhibition (Escherichia coli [11]) | IC50 (DU-145) [µM]
C#Cc1ccc(-c2cn(CCOc3ccc(-c4nc5ccc(N6CCN(C)CC6)cc5[nH]4)cc3)nn2)cc1 | > 32 | 16 to 32 (≈ 31.8 to 63.5 µM) | > 32 | 16 (≈ 31.8 µM) | > 32 | 16 to 32 (≈ 31.8 to 63.5 µM) | 1.9 | > 32 | > 32 | 16 (≈ 31.8 µM) | 16 (≈ 31.8 µM) | > 32 | 16 (≈ 31.8 µM) | > 32 | > 32 | > 32 | Active |  |  | 
CN1CCN(c2ccc3nc(-c4ccc(OCCCN)cc4)[nH]c3c2)CC1 | > 32 | > 32 | > 32 | > 32 | > 32 | > 32 | 3.3 | > 32 | > 32 | > 32 | > 32 | > 32 | > 32 | > 32 | > 32 | > 32 | Active |  |  | 
CCOc1ccc(-c2nc3ccc(N4CCN(C)CC4)cc3[nH]2)cc1 | > 32 | 16 (≈ 47.6 µM) | > 32 | 16 to 32 (≈ 47.6 to 95.1 µM) | > 32 | 16 to 32 (≈ 47.6 to 95.1 µM) | 1.7 | > 32 | > 32 | 16 (≈ 47.6 µM) | 16 (≈ 47.6 µM) | > 32 | 16 (≈ 47.6 µM) | > 32 | > 32 | > 32 | Active |  |  | 
CN1CCN(c2cc(C(=O)O)c3nc(-c4ccc(O)cc4)[nH]c3c2)CC1 |  | > 32 |  | > 32 |  | > 32 | 0 |  |  | > 32 | > 32 |  | > 32 |  |  |  | Active |  |  | 
C#CCOCCOCCOCCOCCOCCOCCOc1ccc(-c2nc3ccc(-c4nc5ccc(N6CCN(C)CC6)cc5[nH]4)cc3[nH]2)cc1 | ≥ 32 | 16 to 32 (≈ 22 to 44 µM) | 16 to 32 (≈ 22 to 44 µM) | 16 to 32 (≈ 22 to 44 µM) | > 32 | 16 to 32 (≈ 22 to 44 µM) | 13.1 | > 32 | ≥ 32 | 16 to 32 (≈ 22 to 44 µM) | 2 to 4 (≈ 2.75 to 5.5 µM) | > 32 | 16 to 32 (≈ 22 to 44 µM) | > 32 | > 32 | > 32 | Active | > 50 | inactive | > 10
CN1CCN(c2ccc3nc(-c4ccc(OCCN=[N+]=[N-])cc4)[nH]c3c2)CC1 | > 32 | 16 to 32 (≈ 42.4 to 84.8 µM) | > 32 | 16 to 32 (≈ 42.4 to 84.8 µM) | > 32 | ≥ 32 | 1.9 | > 32 | > 32 | 16 (≈ 42.4 µM) | 16 (≈ 42.4 µM) | > 32 | 16 (≈ 42.4 µM) | > 32 | > 32 | > 32 | Active |  |  | 
Oc1ccc(-c2nc3ccccc3[nH]2)cc1 | > 32 | 16 (≈ 76.1 µM) | > 32 | 16 to 32 (≈ 76.1 to 152 µM) | > 32 | 16 to 32 (≈ 76.1 to 152 µM) | 0 | > 32 | > 32 | 16 (≈ 76.1 µM) | 16 (≈ 76.1 µM) | 16 to 32 (≈ 76.1 to 152 µM) | 16 (≈ 76.1 µM) | > 32 | > 32 | > 32 | Active |  |  | 
CN1CCN(c2ccc3nc(-c4ccc5nc(-c6ccc(O)cc6)[nH]c5c4)[nH]c3c2)CC1.Cl.Cl.Cl |  | 16 to 32 |  | 16 to 32 |  | > 32 |  |  |  | 8 to 16 | 8 |  | 8 |  |  |  |  |  |  | > 10
